These results are taken from article PMC3828798 (Journal of the American Heart Association: Cardiovascular …, 2013).

The data set concerns the target Recombinant angiotensin converting enzyme 2 (rACE2) (Homo sapiens, UniProt Q9BYF1). Put plainly: ACE2 proteolysis assay of pyr‐1‐apelin‐13 and APLN analogues. In kind it is in vitro ADME. The following applies: rACE2 in Tris buffer pH 8.0; HPLC coupled with MALDI‐TOF; Figures S8 and S9. Put shortly: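 Quenched with 100 mmol/L EDTA pH 7.0. C18 reverse-phase HPLC, 10–45% acetonitrile/0.1% TFA, detection at 220 nm. Hydrolysis taken from substrate and product peak areas; masses confirmed by MALDI-TOF.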

Chain of Recombinant angiotensin converting enzyme 2 (rACE2) (Q9BYF1 18-805): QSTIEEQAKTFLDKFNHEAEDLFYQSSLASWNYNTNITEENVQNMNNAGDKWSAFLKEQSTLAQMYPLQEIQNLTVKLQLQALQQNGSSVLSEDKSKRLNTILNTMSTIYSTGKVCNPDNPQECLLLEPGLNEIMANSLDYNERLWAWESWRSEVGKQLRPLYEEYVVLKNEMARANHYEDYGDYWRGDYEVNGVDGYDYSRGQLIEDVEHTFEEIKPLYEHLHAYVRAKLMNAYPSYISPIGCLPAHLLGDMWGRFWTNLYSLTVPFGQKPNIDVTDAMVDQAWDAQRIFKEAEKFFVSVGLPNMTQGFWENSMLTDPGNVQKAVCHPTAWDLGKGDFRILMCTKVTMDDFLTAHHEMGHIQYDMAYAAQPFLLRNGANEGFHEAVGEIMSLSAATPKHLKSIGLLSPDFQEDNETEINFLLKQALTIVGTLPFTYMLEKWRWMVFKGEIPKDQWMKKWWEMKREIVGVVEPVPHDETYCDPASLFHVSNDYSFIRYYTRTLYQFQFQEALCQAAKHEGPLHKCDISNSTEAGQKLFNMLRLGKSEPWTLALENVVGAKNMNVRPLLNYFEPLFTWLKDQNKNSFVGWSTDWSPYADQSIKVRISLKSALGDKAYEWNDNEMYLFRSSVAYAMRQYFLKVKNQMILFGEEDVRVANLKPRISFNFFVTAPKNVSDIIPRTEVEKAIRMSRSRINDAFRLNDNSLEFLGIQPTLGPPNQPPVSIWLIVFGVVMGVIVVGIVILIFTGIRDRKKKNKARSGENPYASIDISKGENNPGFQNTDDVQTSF

In the case of “pyr‐1‐apelin‐13 (QRPRLSHKGPMPF; Apelin-13 N-terminal pyroglutamate; UniProt Q9ULZ1 65-77, looked up, fragment)”, the “susceptibility to ACE2‐mediated proteolysis (result in words)” value is given as “efficient ACE2‐mediated cleavage”.
